Most compounds without a hit are left out; they make up all but 2.5% or so of the library.
rCAG binder = binders of r(CAG) RNA repeats, primary screen, biochemical, fluorescence; r(CAG) RNA repeat, TO-PRO-1 dye displacement fluorescence; inhibition, % at 3 µM; AID 651821, 2012; hit rate 1.3% among 370,000;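 active = inhibition above the plate cutoff, the mean of all test compounds on that plate plus 3 SD, cut at about 35% in these data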;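 note: 0% = DMSO alone and 100% = 100 µM mitoxantrone as full dye displacement; higher means more dye released from RNA so lower well fluorescence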
TCR-CD3 inh = inhibitors of human TCR-CD3 interaction, primary screen, biochemical, fluorescence, TAMRA-labeled TCR probe | inhibition, % at 9.4 µM | hit rate 0.37% among 360,000; in the data active = inhibition above about 19%;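 note: recombinant mutant TCR 2C K166C tagged with TAMRA read by polarization; 0% = receptor in buffer alone and 100% = receptor with positive control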
ABHD4 inh = ABHD4 inhibitors, primary screen, biochemical, fluorescence polarization, mouse. hit rate 0.54% among 370,000. inhibition, % at 8.92 µM. AID 720543, 2013. purified mABHD4, FP-Rh probe fluorescence polarization. (Lyso)-N-acylphosphatidylethanolamine lipase (Mus musculus), Q8VD66;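 active = inhibition exceeding the mean over every tested compound plus 3 SD, cut at about 30% in these data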;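 note: 0% = plate median of compound wells and 100% = S159A mutant with DMSO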
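System: mouse ABHD4 enzyme, wild type / Medium: HEPES pH 7.0, NaCl, Pluronic buffer / Reagent: FP-Rh activity-based fluorescent probe / Control set: S159A mutant high control, sample median low control / Detection: fluorescence polarization with parallel and perpendicular emission, 525/598 nm / Schedule: 45 min + 60 min at 25 °C / Compound dosing: 8.92 µM, single dose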
SIAE primary = human SIAE inhibitors, primary screen, biochemical, fluorescence polarization, FP-Rh probe, 1536-well HTS; Sialate O-acetylesterase (Homo sapiens), Q9HAT2; SIAE FP-Rh probe binding; inhibition, % at 9.66 µM; hit rate 0.69% among 370,000;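 active = inhibition above a cutoff: mean of compounds within the control limits plus 3 SD of those, cut at about 17% in these data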;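 note: 0% = plate median of compound wells and 100% = probe without SIAE protein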
Target sequence (Q9HAT2 whole entry, looked up): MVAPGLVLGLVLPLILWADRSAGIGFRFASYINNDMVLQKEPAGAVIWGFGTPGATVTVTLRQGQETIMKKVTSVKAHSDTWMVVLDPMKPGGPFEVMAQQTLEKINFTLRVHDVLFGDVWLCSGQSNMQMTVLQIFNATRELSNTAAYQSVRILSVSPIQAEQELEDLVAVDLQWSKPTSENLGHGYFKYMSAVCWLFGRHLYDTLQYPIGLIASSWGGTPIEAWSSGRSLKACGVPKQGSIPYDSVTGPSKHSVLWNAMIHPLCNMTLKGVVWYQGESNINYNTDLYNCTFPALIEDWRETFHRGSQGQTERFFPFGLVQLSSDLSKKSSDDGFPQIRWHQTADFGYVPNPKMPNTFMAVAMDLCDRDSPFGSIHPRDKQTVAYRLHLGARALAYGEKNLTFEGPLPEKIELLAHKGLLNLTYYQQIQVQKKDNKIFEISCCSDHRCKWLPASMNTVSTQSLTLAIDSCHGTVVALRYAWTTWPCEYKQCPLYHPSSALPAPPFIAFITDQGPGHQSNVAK
HTRA1 inh = HTRA1 serine protease inhibitors, primary screen, biochemical, fluorescence polarization, HTS; Q92743; recombinant HTRA1, FP-rhodamine activity-based probe; inhibition, % at 5.96 µM; hit rate 0.5% among 340,000; AID 504803, 2011; in the data active = inhibition above about 36%;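 note: 0% = enzyme with DMSO and 100% = wells lacking enzyme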
ABHD4 confirm = ABHD4 inhibitors, retest, confirmation, biochemical, fluorescence polarization, mouse. shares compounds with ABHD4 inh. purified mABHD4, FP-Rh probe fluorescence polarization. inhibition, % at 8.92 µM. hit rate 55% among 1,800;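 active = mean inhibition across replicates above the hit cutoff set in the primary screen, cut at about 30% in these data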;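 note: 0% = wild-type ABHD4 with DMSO and 100% = catalytically dead S159A mutant with DMSO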
Active calls of the source: *; nt = not tested or not shown; ! = a repeat was not active.

SMILES	rCAG binder	TCR-CD3 inh	ABHD4 inh	SIAE primary	HTRA1 inh	ABHD4 confirm
O=C(O)COc1ccc(/C=C2\SC(=Nc3ccccc3)N(c3ccccc3)C2=O)cc1	14.2	3.1	0.2	-1.1	7.3	nt
CC(C)(C)c1ccc(-c2csc(N3CCC(C(N)=O)CC3)n2)cc1	nt	nt	34.7*	3.6	nt	37.1*
COc1ccc(C=CC(=O)c2ccc(OCc3ccccc3)c(OC)c2)cc1OC	10.9	4.0	-20.4	-10.7	-22.0	nt
O=Cc1cc(N=Nc2cccc(C(=O)O)c2)ccc1O	1.1	-6.2	18.4	-33.5	10.8	nt
N/C(CSc1nc(-c2ccccc2)c(-c2ccccc2)o1)=N\O	3.4	-2.1	-1.1	-1.0	-14.4	nt
C/C(=N\NC(=O)c1ccccc1)c1ccc(N2CCOCC2)cc1	-2.2	7.8	71.0*	9.6	0.0	-13.4
O=C(OCC(=O)N1CCOCC1)c1ccc(Br)cc1	-6.0	2.2	2.3	-4.1	9.2	nt
COc1ccc(/C=N/NC(=O)CCc2c(C)n[nH]c2C)cc1O	-1.1	5.8	0.2	-2.1	-3.1	nt
O=C(O)c1cccc(NS(=O)(=O)c2ccc3c(c2)C(=O)c2ccccc2C3=O)c1	29.2	-1.3	45.0*	-5.5	2.0	36.7*
OC(CNCCC1C=Nc2ccccc21)Cn1c2ccc(Cl)cc2c2cc(Cl)ccc21 (centres undefined)	15.4	18.1	34.4*	26.6*	-19.4	43.9*
CCOc1cc(/C=C2\CCCc3c2nc2ccccc2c3C(=O)O)ccc1OC	-186.7	16.9	31.6*	16.8	-0.5	27.4
COC(=O)c1ccc(C2N=C(c3cccs3)CC(c3ccccc3O)N2)cc1 (centres undefined)	25.5	-1.7	36.2*	3.3	-14.8	-9.4
CCOc1ccc(CN(C)CC(=O)Nc2ccc(N3CCOCC3)cc2)cc1OC	-7.0	4.0	3.4	10.2	3.0	nt
CC1(C(=O)NNC(=O)c2cccc([N+](=O)[O-])c2)CC1Br (centres undefined)	3.3	-5.2	-4.6	3.9	-0.4	nt
CC(CNc1ccccc1O)C(=O)O (centres undefined)	5.5	-1.3	33.7*	3.7	5.5	1.9
COC(=O)[C@@]1(Cc2ccc(F)cc2)[C@H]2c3cc(C(=O)N4CCCC4)n(Cc4ccc(S(C)(=O)=O)cc4)c3C[C@H]2CN1C(=O)c1ccccc1	8.9	8.8	6.0	1.2	nt	nt
O=C(Nc1ccccc1F)c1ccc2c(c1)CCN2S(=O)(=O)c1ccccc1	0.3	2.2	79.8*	-9.8	-32.0	-21.4
Cc1c(CCOC(=O)C2C3CC4CC(C3)CC2C4)sc[n+]1CC(=O)c1ccc(Br)cc1 (centres undefined)	7.1	-4.6	32.5*!	-1.3	-67.6	35.9*
O=C(CCN1C(=O)/C(=C/c2ccc(Cl)cc2)SC1=S)Nc1ccc(C(=O)O)cc1	3.5	0.9	3.3	2.5	12.4	nt
Cc1ccc(Nc2cc(C)c3c(O)cccc3n2)cc1C	17.7	-6.2	44.0*	17.8*	14.2	50.7*
COc1cc(C(=O)Nc2cc(C(F)(F)F)ccc2N2CCOCC2)ccc1OCC(=O)N1CCOCC1	-7.4	8.7	-2.4	2.9	-0.4	nt
Cc1c([N+](=O)[O-])c(C(=O)Sc2ccc(Br)cc2)nn1C	-0.9	-7.5	2.2	-1.2	7.5	nt
COc1cccc2c(NCc3ccccc3)nc(-n3c(N)nc4ccccc43)nc12	nt	nt	37.1*	6.7	nt	20.5
COc1ccc(NC(=O)C(c2cc3c(cc2[N+](=O)[O-])OCO3)N(C)C)cc1 (centres undefined)	3.3	14.8	70.4*	6.6	9.9	-1.9
Cc1nnc(SCC2=C(C(=O)O)N3C(=O)C(NC(=O)Cn4nc(C(F)F)c(Cl)c4C)C3SC2)s1 (centres undefined)	20.8	3.1	6.3	1.9	-11.4	nt
SMILES	rCAG binder	TCR-CD3 inh	ABHD4 inh	SIAE primary	HTRA1 inh	ABHD4 confirm
N=c1n(-c2ccccc2)c(O)cc(=O)n1-c1ccccc1	7.1	-3.0	-11.6	2.8	12.4	nt
NC(=S)NN=Cc1cc(-c2cccc(N)c2)ccn1	5.9	0.3	43.8*	-0.2	26.2	57.5*
CCc1ccccc1N(CC(=O)N/N=C/c1ccc(OC(=O)OC)c(OC)c1)S(C)(=O)=O	3.0	-1.5	-4.2	6.3	2.4	nt
CCC(CO)Oc1cc(NCc2ccccc2)c2ncn(C(C)C)c2c1 (centres undefined)	1.6	-0.3	7.0	0.3	20.8	nt
O=C(O)COc1ccc(-c2nc(-c3ccccc3)c(-c3ccccc3)[nH]2)cc1	26.3	0.2	-6.0	7.8	-2.7	nt
O=C(NCCCN1CCOCC1)c1cc(-c2ccc3c(c2)OCO3)nc2ccccc12	4.1	12.1	8.2	0.9	0.2	nt
COc1ccc(-c2nc(N/N=C(\C)c3ccc(O)cc3)c3ccccc3n2)cc1	8.2	-8.2	32.3*	-0.4	-21.5	0.4
O=C(NC1CC1)c1c(O)c2ccccc2[nH]c1=O	1.0	5.9	5.9	7.2	1.2	nt
O=C1OC(/C(=C\Nc2cc(Cl)ccc2O)[N+](=O)[O-])c2ccccc21 (centres undefined)	2.5	-0.7	42.0*	4.5	5.5	7.9
COc1cc(OC)cc(C(=O)NNC(=S)Nc2ccccc2OC)c1	12.4	-8.6	5.2	2.4	5.6	nt
COC(=O)c1ccc(NCc2c(O)ccc(O)c2Br)cc1Cl	23.0	-1.8	30.6*	11.9	-14.4	37.3*
Cc1cc(C)c(NC(=O)COC(=O)C2=COCCO2)c(C)c1	1.6	5.1	-2.4	6.4	2.1	nt
CCCCn1c(N)c(N(CCOC)C(=O)c2ccc(OCc3c(C)noc3C)cc2)c(=O)[nH]c1=O	0.4	4.3	-1.7	0.5	8.4	nt
COc1ccc(NC(=O)CSCCc2ccccn2)cc1OC	4.0	1.9	2.3	-10.2	0.3	nt
O=C(NC(=S)NNC(=O)c1cnccn1)c1ccc(F)cc1	-1.3	1.3	8.4	8.9	14.5	nt
O=C1OC(/C(=C\Nc2ccc(F)cc2F)[N+](=O)[O-])c2ccccc21 (centres undefined)	1.5	2.6	1.3	1.9	2.4	nt
COc1ccc(NC(=O)CN(C)C2CCS(=O)(=O)C2)cc1 (centres undefined)	3.5	2.0	0.5	-0.5	-3.6	nt
COc1ccc(OC)c(NC=C2C(=O)OC3(CCCCC3)OC2=O)c1	0.4	5.3	1.4	-4.2	-10.1	nt
O=C(CCC(=O)N1CCCCCC1)Nc1ccc([N+](=O)[O-])cc1	-4.0	5.0	0.3	-7.5	3.3	nt
CC1=C(C(=O)NCc2ccco2)C2(CCC(C)CC2)OC1=O (centres undefined)	6.4	-8.9	30.8*	0.1	-6.3	-5.4
CC(C)C[C@@H]1CN=C(N)N1C[C@@H]1CCCN1C[C@@H](C(C)C)N1C[C@@H](Cc2ccccc2)N(CCc2ccc(Cl)c(Cl)c2)C1=N	7.2	3.7	34.1*	6.5	0.9	22.4
